Legend:
[1] = target: T1, human calcitonin1-32 (hCT) (Homo sapiens, UniProt P01258); test: AFM morphology of aggregates, hCT; type: biochemical; settings: pure hCT 20 μM, 24 h
T1 sequence (P01258 85-116): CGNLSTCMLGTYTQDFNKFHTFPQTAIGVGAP
Procedure, shortened: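 AFM imaging of samples taken at different time points of the ThT kinetics runs. hCT at 20 μM was incubated alone or with 5–20 μM test defensin at 37 °C. Fibril heights and lengths were measured from the images.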

[2] = target: T1, human calcitonin1-32 (hCT); test: CD secondary structure, hCT; type: biochemical; settings: pure 20 μM, 10 mM sodium phosphate pH 7.4, 37 °C, 24–72 h, BeStSel
Procedure, shortened: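 Aβ, hIAPP or hCT at 20 μM, alone or co-incubated with test defensin at 37 °C. Circular dichroism spectra were deconvoluted with BestSel into secondary-structure fractions, including β-structure content.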

[3] = tested on: SH-SY5Y cells; test: MTT cell viability, SH-SY5Y; type: cell-based, human; settings: pure amyloid 20 μM, 24 h
[4] = tested on: SH-SY5Y cells; test: LDH cytotoxicity, SH-SY5Y; type: cell-based, human; settings: pure amyloid 20 μM, 24 h; % of positive control
[5] = tested on: Candida albicans, Escherichia coli, Enterococcus faecalis, and Staphylococcus epidermidis; settings: ref 41,42 (Aβ); 43 (hIAPP); 44,45 (GNNQQNY); 46 (KLVFFGAIL); cited from earlier work
[6] = target: human islet amyloid polypeptide1-37 (hIAPP) (Homo sapiens, UniProt P10997); test: CD secondary structure, hIAPP; type: biochemical; settings: pure 20 μM, 10 mM sodium phosphate pH 7.4, 37 °C, 24–72 h, BeStSel
Sequence of human islet amyloid polypeptide1-37 (hIAPP) (P10997 34-70): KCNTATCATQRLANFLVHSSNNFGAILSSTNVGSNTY
Procedure, shortened: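 Samples held 20 μM hIAPP with 0, 5 or 20 μM defensin. Circular dichroism spectra were recorded on the aggregates. Secondary-structure fractions, including β-structure content, were fitted from the spectra with BestSel.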

[7] = tested on: RIN-m5F cells; test: MTT cell viability, RIN-m5F; type: cell-based, rat; settings: pure amyloid 20 μM, 24 h
[8] = tested on: RIN-m5F cells; test: LDH cytotoxicity, RIN-m5F; type: cell-based, rat; settings: pure amyloid 20 μM, 24 h; % of positive control
[9] = tested on: Staphylococcus aureus; settings: cited from earlier work
[10] = tested on: Escherichia coli; settings: cited from earlier work

For CC[C@H](C)[C@H](NC(=O)[C@H](C)NC(=O)[C@@H](NC(=O)[C@H](CCC(N)=O)NC(=O)[C@@H]1CCCN1C(=O)[C@H](Cc1ccccc1)NC(=O)[C@@H](NC(=O)[C@H](Cc1c[nH]cn1)NC(=O)[C@H](Cc1ccccc1)NC(=O)[C@H](CCCCN)NC(=O)[C@H](CC(N)=O)NC(=O)[C@H](Cc1ccccc1)NC(=O)[C@H](CC(=O)O)NC(=O)[C@H](CCC(N)=O)NC(=O)[C@@H](NC(=O)[C@H](Cc1ccc(O)cc1)NC(=O)[C@@H](NC(=O)CNC(=O)[C@H](CC(C)C)NC(=O)[C@H](CCSC)NC(=O)[C@@H]1CSSC[C@H](N)C(=O)NCC(=O)N[C@@H](CC(N)=O)C(=O)N[C@@H](CC(C)C)C(=O)N[C@@H](CO)C(=O)N[C@@H]([C@@H](C)O)C(=O)N1)[C@@H](C)O)[C@@H](C)O)[C@@H](C)O)[C@@H](C)O)C(=O)NCC(=O)N[C@H](C(=O)NCC(=O)N[C@@H](C)C(=O)N1CCC[C@H]1C(N)=O)C(C)C [hCT], the “average height of fibrils” value [1] was 16 nm, the “average length of fibrils” value ([1]; N up to 40) was 477 nm and the β-structure content [2] was 56.4%. The cell viability [3] was 67% and the cell toxicity [4] was 35%.

In the case of GNNQQNY, the “antibacterial and antifungal activities” value [5] is given as “antibacterial and antifungal activities”.

For KLVFFGAIL, the “antibacterial and antifungal activities” value [5] is listed as “antibacterial and antifungal activities”.

Compound CC[C@H](C)[C@H](NC(=O)[C@H](C)NC(=O)CNC(=O)[C@H](Cc1ccccc1)NC(=O)[C@H](CC(N)=O)NC(=O)[C@H](CC(N)=O)NC(=O)[C@H](CO)NC(=O)[C@H](CO)NC(=O)[C@H](Cc1c[nH]cn1)NC(=O)[C@@H](NC(=O)[C@H](CC(C)C)NC(=O)[C@H](Cc1ccccc1)NC(=O)[C@H](CC(N)=O)NC(=O)[C@H](C)NC(=O)[C@H](CC(C)C)NC(=O)[C@H](CCCNC(=N)N)NC(=O)[C@H](CCC(N)=O)NC(=O)[C@@H](NC(=O)[C@H](C)NC(=O)[C@@H]1CSSC[C@H](NC(=O)[C@@H](N)CCCCN)C(=O)N[C@@H](CC(N)=O)C(=O)N[C@@H]([C@@H](C)O)C(=O)N[C@@H](C)C(=O)N[C@@H]([C@@H](C)O)C(=O)N1)[C@@H](C)O)C(C)C)C(=O)N[C@@H](CC(C)C)C(=O)N[C@@H](CO)C(=O)N[C@@H](CO)C(=O)N[C@H](C(=O)N[C@@H](CC(N)=O)C(=O)N[C@H](C(=O)NCC(=O)N[C@@H](CO)C(=O)N[C@@H](CC(N)=O)C(=O)N[C@H](C(=O)N[C@@H](Cc1ccc(O)cc1)C(N)=O)[C@@H](C)O)C(C)C)[C@@H](C)O [hIAPP] has a β-structure content [6] of 48.5%, a cell viability [7] of 55% and a cell toxicity [8] of 25%. For the same compound, the bacteria growth [9] was “hinder Staphylococcus aureus and Escherichia coli bacteria growth”, the bacteria growth [10] was “hinder Staphylococcus aureus and Escherichia coli bacteria growth” and the “antibacterial and antifungal activities” value [5] was “antibacterial and antifungal activities”.

From publication PMC9214849 (Chemical Science, 2022)
